According to ChEMBL document CHEMBL1250448, “Inhibitor hijacking of Akt activation” (Nat Chem Biol, 2009):

Assays:
[1] = biological target: High affinity nerve growth factor receptor (Homo sapiens) (UniProt P04629); assay: Inhibition of NTRK1 at 1 uM in presence of 100 uM ATP by Select Screen kinase assay relative to untreated control
Outline: (§1)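 Commercial SelectScreen profiling panel of 220 purified kinases. Each kinase was tested at a single inhibitor concentration of 1 μM, and activity was expressed as percent inhibition.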

[2] = biological target: T1, Testis-specific serine/threonine-protein kinase 1 (Homo sapiens) (UniProt Q9BXA7); assay: Inhibition of STK22D at 1 uM in presence of 10 uM ATP by Select Screen kinase assay relative to untreated control; outline: as §1
T1 sequence (whole entry): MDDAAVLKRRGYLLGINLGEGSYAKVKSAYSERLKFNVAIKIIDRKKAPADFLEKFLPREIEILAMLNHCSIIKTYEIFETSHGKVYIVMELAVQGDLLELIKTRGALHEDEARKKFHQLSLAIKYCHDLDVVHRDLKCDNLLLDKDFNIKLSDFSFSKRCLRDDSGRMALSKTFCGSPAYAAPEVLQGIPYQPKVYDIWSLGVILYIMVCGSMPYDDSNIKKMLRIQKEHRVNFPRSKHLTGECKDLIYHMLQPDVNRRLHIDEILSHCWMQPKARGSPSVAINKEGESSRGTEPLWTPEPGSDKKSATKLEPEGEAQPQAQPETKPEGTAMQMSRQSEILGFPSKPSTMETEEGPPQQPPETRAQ

[3] = biological target: Serine/threonine-protein kinase MARK2 (Homo sapiens) (UniProt Q7KZI7); assay: Inhibition of MARK2 at 1 uM in presence of 10 uM ATP by Select Screen kinase assay relative to untreated control
Outline: (§2)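 Single-concentration profiling at 1 μM against a panel of 220 purified kinases, run as an outsourced SelectScreen kinase profiling service. Activity is expressed as percent inhibition.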

[4] = biological target: Serine/threonine-protein kinase 24 (Homo sapiens) (UniProt Q9Y6E0); assay: Inhibition of STK24 at 1 uM in presence of 100 uM ATP by Select Screen kinase assay relative to untreated control; outline: as §1
[5] = biological target: Insulin-like growth factor 1 receptor (Homo sapiens) (UniProt P08069); assay: Inhibition of IGF1R at 1 uM in presence of 10 uM ATP by Select Screen kinase assay relative to untreated control; outline: as §2
[6] = biological target: Serine/threonine-protein kinase Nek7 (Homo sapiens) (UniProt Q8TDX7); assay: Inhibition of NEK7 at 1 uM in presence of 100 uM ATP by Select Screen kinase assay relative to untreated control; outline: as §1
[7] = biological target: Vascular endothelial growth factor receptor 1 (Homo sapiens) (UniProt P17948); assay: Inhibition of FLT1 at 1 uM in presence of 100 uM ATP by Select Screen kinase assay relative to untreated control; outline: as §2
[8] = biological target: Fibroblast growth factor receptor 4 (Homo sapiens) (UniProt P22455); assay: Inhibition of FGFR4 at 1 uM in presence of 10 uM ATP by Select Screen kinase assay relative to untreated control; outline: as §2
[9] = biological target: T2, Interleukin-1 receptor-associated kinase 4 (Homo sapiens) (UniProt Q9NWZ3); assay: Inhibition of IRAK4 at 1 uM in presence of 10 uM ATP by Select Screen kinase assay relative to untreated control; outline: as §2
T2 sequence (whole entry): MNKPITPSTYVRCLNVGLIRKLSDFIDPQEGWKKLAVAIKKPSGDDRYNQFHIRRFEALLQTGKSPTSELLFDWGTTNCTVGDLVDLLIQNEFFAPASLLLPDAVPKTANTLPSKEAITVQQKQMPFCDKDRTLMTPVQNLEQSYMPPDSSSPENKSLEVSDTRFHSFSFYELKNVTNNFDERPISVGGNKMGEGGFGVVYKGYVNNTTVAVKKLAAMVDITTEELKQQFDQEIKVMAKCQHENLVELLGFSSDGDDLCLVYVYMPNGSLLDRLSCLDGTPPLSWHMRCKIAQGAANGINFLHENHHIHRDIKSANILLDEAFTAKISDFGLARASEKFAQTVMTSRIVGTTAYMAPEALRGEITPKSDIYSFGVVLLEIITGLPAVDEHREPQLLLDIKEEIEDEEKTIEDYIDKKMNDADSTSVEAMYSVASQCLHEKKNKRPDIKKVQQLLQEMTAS

[10] = biological target: Tyrosine-protein kinase CSK (Homo sapiens) (UniProt P41240); assay: Inhibition of CSK at 1 uM in presence of 10 uM ATP by Select Screen kinase assay relative to untreated control
Outline: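 Single-point screen at 1 μM against a panel of 220 purified kinases, run by Invitrogen staff as a SelectScreen profiling service. Read-out is percent inhibition of kinase activity.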

[11] = biological target: T3, Serine/threonine-protein kinase Nek9 (Homo sapiens) (UniProt Q8TD19); assay: Inhibition of NEK9 at 1 uM in presence of 10 uM ATP by Select Screen kinase assay relative to untreated control; outline: as §1
T3 sequence (whole entry): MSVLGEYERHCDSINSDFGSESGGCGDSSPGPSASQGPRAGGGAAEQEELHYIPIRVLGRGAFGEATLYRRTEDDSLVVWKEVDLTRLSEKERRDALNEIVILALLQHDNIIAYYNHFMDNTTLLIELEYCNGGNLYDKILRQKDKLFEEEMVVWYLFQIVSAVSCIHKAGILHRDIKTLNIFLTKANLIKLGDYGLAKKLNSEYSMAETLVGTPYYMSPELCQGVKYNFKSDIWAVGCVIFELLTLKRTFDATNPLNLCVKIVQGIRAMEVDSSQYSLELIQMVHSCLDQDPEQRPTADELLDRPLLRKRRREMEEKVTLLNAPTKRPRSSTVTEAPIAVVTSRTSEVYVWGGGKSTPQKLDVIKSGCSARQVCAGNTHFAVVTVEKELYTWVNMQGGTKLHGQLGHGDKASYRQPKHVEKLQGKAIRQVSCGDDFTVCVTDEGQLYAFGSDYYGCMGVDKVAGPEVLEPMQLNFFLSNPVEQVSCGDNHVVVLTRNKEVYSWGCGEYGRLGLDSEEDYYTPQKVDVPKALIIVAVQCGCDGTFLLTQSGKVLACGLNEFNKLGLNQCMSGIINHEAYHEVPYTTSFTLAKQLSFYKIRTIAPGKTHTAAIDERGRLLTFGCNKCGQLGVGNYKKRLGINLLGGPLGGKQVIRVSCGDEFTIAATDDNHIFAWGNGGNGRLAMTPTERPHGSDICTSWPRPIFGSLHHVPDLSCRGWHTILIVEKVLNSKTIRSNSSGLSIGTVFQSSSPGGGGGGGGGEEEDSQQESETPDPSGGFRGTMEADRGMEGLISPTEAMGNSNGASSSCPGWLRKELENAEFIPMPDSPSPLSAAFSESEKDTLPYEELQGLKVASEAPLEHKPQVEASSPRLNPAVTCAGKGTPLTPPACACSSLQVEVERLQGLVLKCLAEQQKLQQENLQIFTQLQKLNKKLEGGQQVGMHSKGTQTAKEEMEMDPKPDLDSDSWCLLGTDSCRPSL

[12] = biological target: Tyrosine-protein kinase Lyn (Homo sapiens) (UniProt P07948); assay: Inhibition of LYN A at 1 uM in presence of 10 uM ATP by Select Screen kinase assay relative to untreated control; outline: as §2
Chain of Tyrosine-protein kinase Lyn (Homo sapiens) (P07948 2-512 limits assumed): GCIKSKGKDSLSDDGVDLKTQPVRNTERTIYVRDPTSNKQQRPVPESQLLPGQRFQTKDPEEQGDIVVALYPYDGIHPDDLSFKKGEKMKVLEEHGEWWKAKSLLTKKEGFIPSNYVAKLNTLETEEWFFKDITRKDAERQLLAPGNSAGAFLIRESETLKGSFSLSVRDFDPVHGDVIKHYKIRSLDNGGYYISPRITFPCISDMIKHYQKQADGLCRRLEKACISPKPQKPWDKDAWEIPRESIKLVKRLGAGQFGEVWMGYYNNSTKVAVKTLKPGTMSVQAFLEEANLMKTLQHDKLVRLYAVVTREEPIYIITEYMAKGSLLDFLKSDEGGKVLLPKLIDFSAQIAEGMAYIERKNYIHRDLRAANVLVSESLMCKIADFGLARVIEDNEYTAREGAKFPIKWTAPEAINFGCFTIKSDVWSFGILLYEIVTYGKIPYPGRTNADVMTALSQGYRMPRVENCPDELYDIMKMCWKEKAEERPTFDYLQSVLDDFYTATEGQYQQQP

Chain of Insulin-like growth factor 1 receptor (Homo sapiens) (P08069 31-736 limits assumed): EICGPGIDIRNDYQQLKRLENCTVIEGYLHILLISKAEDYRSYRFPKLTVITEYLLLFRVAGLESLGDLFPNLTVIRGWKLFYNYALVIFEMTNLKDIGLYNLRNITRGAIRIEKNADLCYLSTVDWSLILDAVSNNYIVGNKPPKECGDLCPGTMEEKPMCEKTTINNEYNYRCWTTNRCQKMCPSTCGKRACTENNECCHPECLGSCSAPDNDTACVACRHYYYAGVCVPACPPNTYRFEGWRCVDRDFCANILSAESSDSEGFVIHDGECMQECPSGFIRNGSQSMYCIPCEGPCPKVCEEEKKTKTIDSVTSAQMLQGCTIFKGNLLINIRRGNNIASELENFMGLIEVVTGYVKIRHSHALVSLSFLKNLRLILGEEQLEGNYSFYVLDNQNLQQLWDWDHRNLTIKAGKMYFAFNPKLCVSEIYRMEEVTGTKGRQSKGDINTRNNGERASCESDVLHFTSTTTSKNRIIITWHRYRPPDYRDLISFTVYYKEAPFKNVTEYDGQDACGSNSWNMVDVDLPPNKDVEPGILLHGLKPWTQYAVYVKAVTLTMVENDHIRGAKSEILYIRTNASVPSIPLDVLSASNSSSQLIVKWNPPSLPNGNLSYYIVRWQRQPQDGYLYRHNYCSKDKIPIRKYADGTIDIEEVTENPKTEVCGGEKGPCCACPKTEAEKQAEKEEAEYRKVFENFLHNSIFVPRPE
Chain of Insulin-like growth factor 1 receptor (Homo sapiens) (P08069 741-1367 limits assumed): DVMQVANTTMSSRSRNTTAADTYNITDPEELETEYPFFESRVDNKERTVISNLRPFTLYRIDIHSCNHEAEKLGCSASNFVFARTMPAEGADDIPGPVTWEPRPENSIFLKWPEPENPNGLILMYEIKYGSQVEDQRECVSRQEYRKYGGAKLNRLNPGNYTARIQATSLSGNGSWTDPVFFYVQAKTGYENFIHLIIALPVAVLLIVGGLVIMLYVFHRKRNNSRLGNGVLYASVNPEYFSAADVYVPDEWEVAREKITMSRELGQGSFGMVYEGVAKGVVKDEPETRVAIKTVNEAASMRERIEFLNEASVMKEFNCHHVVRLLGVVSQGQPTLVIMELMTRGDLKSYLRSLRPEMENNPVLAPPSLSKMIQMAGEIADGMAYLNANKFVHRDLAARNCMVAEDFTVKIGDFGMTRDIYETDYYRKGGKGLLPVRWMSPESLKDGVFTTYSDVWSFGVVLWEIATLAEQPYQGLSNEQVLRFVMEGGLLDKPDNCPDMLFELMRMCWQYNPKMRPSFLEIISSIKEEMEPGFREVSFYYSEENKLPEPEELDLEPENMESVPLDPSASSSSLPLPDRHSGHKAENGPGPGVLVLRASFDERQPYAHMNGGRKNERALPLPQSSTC
Chain of Serine/threonine-protein kinase MARK2 (Homo sapiens) (Q7KZI7 whole entry): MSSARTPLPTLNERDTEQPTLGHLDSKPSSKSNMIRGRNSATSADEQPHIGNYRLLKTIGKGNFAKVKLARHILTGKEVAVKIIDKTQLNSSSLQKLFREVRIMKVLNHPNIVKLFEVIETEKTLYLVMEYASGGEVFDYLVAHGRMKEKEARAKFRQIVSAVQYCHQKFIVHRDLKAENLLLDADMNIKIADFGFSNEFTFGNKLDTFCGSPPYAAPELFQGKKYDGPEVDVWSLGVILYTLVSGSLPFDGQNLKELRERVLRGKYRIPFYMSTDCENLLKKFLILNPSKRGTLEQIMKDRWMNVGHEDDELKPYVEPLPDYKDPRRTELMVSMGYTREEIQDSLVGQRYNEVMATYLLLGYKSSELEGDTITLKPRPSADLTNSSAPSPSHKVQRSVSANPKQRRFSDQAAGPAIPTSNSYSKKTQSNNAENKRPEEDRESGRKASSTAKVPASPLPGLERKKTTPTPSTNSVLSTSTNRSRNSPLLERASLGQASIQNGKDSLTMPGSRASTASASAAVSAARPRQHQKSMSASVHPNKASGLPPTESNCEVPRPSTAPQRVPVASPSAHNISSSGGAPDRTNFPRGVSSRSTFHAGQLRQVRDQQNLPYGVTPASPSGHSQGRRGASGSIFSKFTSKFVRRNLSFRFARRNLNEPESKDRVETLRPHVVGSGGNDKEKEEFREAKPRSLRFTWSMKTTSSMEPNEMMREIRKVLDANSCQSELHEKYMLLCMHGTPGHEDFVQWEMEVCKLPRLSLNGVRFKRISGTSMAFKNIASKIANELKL
Chain of High affinity nerve growth factor receptor (Homo sapiens) (P04629 33-796 limits assumed): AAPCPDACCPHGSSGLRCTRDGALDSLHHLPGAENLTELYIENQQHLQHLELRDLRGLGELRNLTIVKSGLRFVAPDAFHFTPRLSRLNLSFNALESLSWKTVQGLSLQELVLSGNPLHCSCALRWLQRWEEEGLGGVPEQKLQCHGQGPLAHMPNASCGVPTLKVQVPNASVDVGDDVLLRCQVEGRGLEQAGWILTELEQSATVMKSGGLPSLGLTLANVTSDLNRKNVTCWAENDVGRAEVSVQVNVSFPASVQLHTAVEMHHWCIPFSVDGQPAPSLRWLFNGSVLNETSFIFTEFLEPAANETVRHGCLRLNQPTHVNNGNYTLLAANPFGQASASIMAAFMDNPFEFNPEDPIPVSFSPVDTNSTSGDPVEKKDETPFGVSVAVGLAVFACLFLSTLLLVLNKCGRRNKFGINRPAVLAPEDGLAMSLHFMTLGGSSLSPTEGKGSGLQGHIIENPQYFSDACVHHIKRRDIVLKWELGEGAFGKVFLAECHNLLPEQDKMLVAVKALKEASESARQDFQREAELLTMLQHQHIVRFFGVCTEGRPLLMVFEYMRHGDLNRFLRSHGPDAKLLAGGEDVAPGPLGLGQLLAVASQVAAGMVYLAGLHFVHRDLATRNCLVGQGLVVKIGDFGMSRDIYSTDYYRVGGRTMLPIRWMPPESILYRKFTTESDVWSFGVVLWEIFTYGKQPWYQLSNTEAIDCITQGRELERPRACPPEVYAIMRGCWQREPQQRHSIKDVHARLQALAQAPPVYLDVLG
Chain of Fibroblast growth factor receptor 4 (Homo sapiens) (P22455 22-802 limits assumed): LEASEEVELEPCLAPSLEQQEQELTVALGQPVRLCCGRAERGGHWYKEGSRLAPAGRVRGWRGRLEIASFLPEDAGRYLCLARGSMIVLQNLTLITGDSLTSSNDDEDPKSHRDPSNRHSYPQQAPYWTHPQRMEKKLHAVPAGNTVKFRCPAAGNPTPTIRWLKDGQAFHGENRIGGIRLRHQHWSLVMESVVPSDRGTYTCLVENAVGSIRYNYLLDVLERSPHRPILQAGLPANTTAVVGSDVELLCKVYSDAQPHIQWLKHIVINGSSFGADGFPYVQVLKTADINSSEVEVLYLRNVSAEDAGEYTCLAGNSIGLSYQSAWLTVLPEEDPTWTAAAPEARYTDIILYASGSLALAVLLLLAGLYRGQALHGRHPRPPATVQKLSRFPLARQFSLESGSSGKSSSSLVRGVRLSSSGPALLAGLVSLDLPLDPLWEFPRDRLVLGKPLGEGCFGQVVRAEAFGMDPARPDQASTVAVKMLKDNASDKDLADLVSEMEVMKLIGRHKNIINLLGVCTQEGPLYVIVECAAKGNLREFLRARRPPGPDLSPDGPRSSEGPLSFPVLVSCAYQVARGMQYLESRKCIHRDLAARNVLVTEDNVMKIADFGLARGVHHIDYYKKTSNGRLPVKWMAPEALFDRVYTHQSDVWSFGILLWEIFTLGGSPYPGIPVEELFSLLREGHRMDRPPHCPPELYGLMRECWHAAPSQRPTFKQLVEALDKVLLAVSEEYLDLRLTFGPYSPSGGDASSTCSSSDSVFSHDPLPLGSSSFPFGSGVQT
Chain of Serine/threonine-protein kinase 24 (Homo sapiens) (Q9Y6E0 whole entry, looked up): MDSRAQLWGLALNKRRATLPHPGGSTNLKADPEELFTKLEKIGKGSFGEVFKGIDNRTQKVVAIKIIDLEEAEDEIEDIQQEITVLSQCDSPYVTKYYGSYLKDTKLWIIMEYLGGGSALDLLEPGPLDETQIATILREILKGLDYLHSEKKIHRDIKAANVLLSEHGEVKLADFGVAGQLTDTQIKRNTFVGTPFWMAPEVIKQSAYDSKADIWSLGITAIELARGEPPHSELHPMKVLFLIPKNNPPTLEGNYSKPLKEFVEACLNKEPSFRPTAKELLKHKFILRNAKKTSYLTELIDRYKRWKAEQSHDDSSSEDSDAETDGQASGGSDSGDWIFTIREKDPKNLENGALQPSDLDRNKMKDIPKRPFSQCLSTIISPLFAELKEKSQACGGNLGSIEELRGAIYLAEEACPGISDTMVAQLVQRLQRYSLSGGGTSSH
Chain of Serine/threonine-protein kinase Nek7 (Homo sapiens) (Q8TDX7 whole entry, looked up): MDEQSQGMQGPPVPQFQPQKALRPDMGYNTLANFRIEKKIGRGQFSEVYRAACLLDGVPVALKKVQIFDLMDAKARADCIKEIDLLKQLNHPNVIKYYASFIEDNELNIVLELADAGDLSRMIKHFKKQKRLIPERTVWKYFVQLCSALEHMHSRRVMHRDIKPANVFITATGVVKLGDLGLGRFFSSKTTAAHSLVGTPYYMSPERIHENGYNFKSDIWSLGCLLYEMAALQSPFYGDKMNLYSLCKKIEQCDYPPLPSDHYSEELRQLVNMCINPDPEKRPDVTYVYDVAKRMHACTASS

| inhibition [1] [%] | inhibition [2] [%] | inhibition [3] [%] | inhibition [4] [%] | inhibition [5] [%] | inhibition [6] [%] | inhibition [7] [%] | inhibition [8] [%] | inhibition [9] [%] | inhibition [10] [%] | inhibition [12] [%] | Structure (SMILES) | inhibition [11] [%] |
| --- | --- | --- | --- | --- | --- | --- | --- | --- | --- | --- | --- | --- |
| 34 | 21 | 26 | 27 | 10 | 13 | 20 | 15 | 9 | 3 | 13 | COc1ccccc1N1CCN(c2ncnc3[nH]nc(Br)c23)CC1 | 12 |
| 84 | 69 | 93 | 2 | 10 | 9 | 52 | 29 | 49 | 5 | 27 | O=C(NCCCNc1nc(Nc2cccc(NC(=O)N3CCCC3)c2)ncc1I)c1cccs1 | 88 |

| Structure (SMILES) | inhibition [1] [%] | inhibition [2] [%] | inhibition [3] [%] | inhibition [4] [%] | inhibition [5] [%] | inhibition [6] [%] | inhibition [7] [%] | inhibition [8] [%] | inhibition [9] [%] | inhibition [10] [%] | inhibition [12] [%] | inhibition [11] [%] |
| --- | --- | --- | --- | --- | --- | --- | --- | --- | --- | --- | --- | --- |
| Cc1n[nH]c2ccc(-c3cncc(OC[C@@H](N)Cc4c[nH]c5ccccc45)c3)cc12 | 42 | 71 | 68 | 76 | 5 | 1 | -2 | -2 | 53 | -1 | 8 | 15 |
